Screens deposited in PubChem by several laboratories.
Rows were chosen to be rich in hits. Some 4.6% of all compounds tested hit in one or more screens of this group.
Mdm2 ligase inh = Mdm2 E3 ligase (human) inhibition; signal enhancement, % at 5 µM; 210,000 compounds, 0.11% hits; Q00987; cell-based MDM2 ubiquitination luciferase reporter, 2 h; 0 = plate control, 100 = twice control, blank-subtracted; AID 1230;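 active = signal enhancement of 30% or more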;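 also: luminescence tracks abundance of the self-degrading MDM2-luciferase fusion protein; higher signal means inhibition of MDM2 E3 ligase activity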
Target sequence (Q00987 whole entry, looked up, the tested form may be a part): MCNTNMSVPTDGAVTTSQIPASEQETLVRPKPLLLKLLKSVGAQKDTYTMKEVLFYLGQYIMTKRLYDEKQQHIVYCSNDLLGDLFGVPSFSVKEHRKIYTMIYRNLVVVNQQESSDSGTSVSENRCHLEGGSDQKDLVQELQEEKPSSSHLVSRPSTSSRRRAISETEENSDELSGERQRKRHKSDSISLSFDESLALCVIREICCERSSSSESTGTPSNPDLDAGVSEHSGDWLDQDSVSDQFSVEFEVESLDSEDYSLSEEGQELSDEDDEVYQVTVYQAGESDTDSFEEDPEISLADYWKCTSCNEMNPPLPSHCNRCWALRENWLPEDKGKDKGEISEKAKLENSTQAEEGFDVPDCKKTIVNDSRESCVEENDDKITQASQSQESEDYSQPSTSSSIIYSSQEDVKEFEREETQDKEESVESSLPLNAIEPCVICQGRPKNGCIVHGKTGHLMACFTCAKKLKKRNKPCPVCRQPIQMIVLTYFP
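Assay system: stable mammalian line carrying autodegrading MDM2–luciferase fusion reporter; amount: 2000 cells seeded into each well; buffer or medium: DMEM; benchmarks: plate control and blank wells; signal: luciferase luminescence; timing: 2 h compound exposure at 37 °C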
Wee1 degr inh = blocks degradation of human Wee1 kinase. 220,000 compounds, 1.2% hits. HeLa Luc-Wee1K328M stability, luciferase luminescence; 100% = proteasome inhibitor MG132 effect. P30291. reporter increase, % at 5 µM;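 active = activation above the mean of all tested compounds plus 3 SD, set per screening run, cut at about 8.8% in these data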;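 also: cells exposed to compound for 20 h before luminescence read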
APP 5'UTR act = APP 5'UTR luciferase reporter activation; SH-SY5Y APP 5'UTR luciferase reporter, luminescence; zero percent = DMSO vehicle wells; activation, % at 2 µM; 190,000 compounds, 1% hits;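 active = activation above a set limit, based on mean plus 3 SD of controls, cut at about 140% in these data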
STAT1 activator = increases IFN-gamma driven STAT1 reporter signal. NIH 3T3 STAT1-luciferase reporter, luminescence; 100% = IFN-gamma alone, no compound. activation (% of control), % at 5.5 µM. 200,000 compounds, 2.6% hits. AID 932;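 active = activation above the screen-wide mean activation plus 3 SD, cut at about 130% in these data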
NF-kB expr up = compounds increasing NF-kB expression in human neuronal cells. 190,000 compounds, 1.6% hits. NF-kB reporter expression; hits give high values. fold change at 12.5 µM; in the data active = fold change above about 3.3
p97 inhibitor = blocks human p97 ATPase activity; P55072; recombinant p97 ATPase, Kinase-Glo ATP luminescence, 3 h; inhibition, % at 8 µM; 220,000 compounds, 0.42% hits; AID 1481; in the data active = inhibition above about 15%
STAT1 act conf = confirmation of STAT1 signaling activators; AID 1262; activation (% of control), % at 5.7 µM; NIH 3T3 STAT1-luciferase reporter, IFN-gamma potentiation, luminescence; 100% = IFN-gamma EC80 alone, no compound; 1,200 compounds, 97% hits; shares compounds with STAT1 activator;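 active = activation above a set limit carried over from the earlier primary STAT1 screen, cut at about 140% in these data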
NFkB act STAT1ct = activates NF-kappaB, counter-screen to STAT1 activators; shares compounds with STAT1 activator; HEK293T NF-kB luciferase reporter, TNF-alpha stimulated, luminescence; 100% = TNF-alpha with vehicle only; activation (% of control), % at 5.7 µM; 1,200 compounds, 43% hits; AID 1306;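 active = activation above the mean of solvent-only control wells plus 3 SD, set per campaign, cut at about 130% in these data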;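 also: TNF-alpha given at a submaximal dose yielding about 80% of full reporter signal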
STAT3 act STAT1c = activates human STAT3, counter-screen to STAT1 activators; shares compounds with STAT1 activator; U3A cells STAT3-luciferase reporter, IL-6, luminescence; cells lack STAT1; 100 = IL-6 alone, no compound effect; activation (% of control), % at 5.7 µM; 1,200 compounds, 46% hits; AID 1316;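 active = activation above the solvent-only control well mean plus 3 SD, set per plate batch, cut at about 110% in these data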;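 also: higher means more STAT3 reporter activation so hits are non-selective activators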
Wee1 stab conf = confirmation of human Wee1 degradation inhibitors. 1,100 compounds, 4% hits. shares compounds with Wee1 degr inh. AID 1410. activation, % at 5 µM. HeLa Luc-Wee1K328M degradation, luminescence; vehicle 0%, proteasome-blocked wells 100%; in the data active = activation above about 8.9%
p97 inh conf = confirmation of human p97 ATPase inhibitors; shares compounds with p97 inhibitor; recombinant p97 ATPase, Kinase-Glo ATP luminescence; inhibition, % at 8 µM; 760 compounds, 44% hits; AID 1517;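 active = percent inhibition of p97 ATPase above a set limit, the primary screen's mean plus 3 SD, cut at about 15% in these data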
Large screens that a line does not name were inactive (follow-up assays come after a bar, where shown).

COc1ccc(C(c2nnnn2C2CCCC2)N2CCC(C)CC2)c(OC)c1 (centres undefined)	Wee1 degr inh 41 | Wee1 stab conf inactive
Clc1cccc(-c2cc3nc4c(c(N5CCNCC5)n3n2)CCCC4)c1	Wee1 degr inh 12 (no result: Mdm2 ligase inh) | Wee1 stab conf inactive
Cc1ccsc1/C=N\NC(=O)c1cc(C(C)(C)C)[nH]n1	Wee1 degr inh 44, STAT1 activator 156 | STAT1 act conf 171 | NFkB act STAT1ct inactive | STAT3 act STAT1c 117 | Wee1 stab conf inactive
O=C(Cc1coc2ccc3ccccc3c12)N1CCc2ccccc21	none
O=[N+]([O-])c1ccccc1NCCNc1ncc(C(F)(F)F)cc1Cl	none
O=c1[nH]c2ccccc2nc1/C=C(\O)c1cccs1	Wee1 degr inh 16, STAT1 activator 146 | Wee1 stab conf 9.6
Nc1cc2nn(-c3ccccc3)nc2cc1Cl	APP 5'UTR act 199, STAT1 activator 166, NF-kB expr up 4.4, p97 inhibitor 19 | STAT1 act conf 238 | NFkB act STAT1ct inactive | STAT3 act STAT1c 151 | p97 inh conf inactive
Cc1cc(C)cc(-n2c(C)cc(C(=O)CSc3nnnn3C)c2C)c1	none
COc1ccc(NC2=C(c3ccc(OC)cc3)C(=O)c3ccccc32)cc1	none
COc1ccc(NC(=O)CNS(=O)(=O)c2ccc(Cl)cc2)cc1OC	Wee1 degr inh 15 | Wee1 stab conf inactive
CCOC(=O)c1c(-c2ccccc2)csc1N1C(=O)Nc2ccccc2N1O	p97 inhibitor 18 | p97 inh conf 21
Cc1c(NC(=S)NC(=O)C(C)(C)C)c(=O)n(-c2ccccc2)n1C	none
O=C(c1cc2nc(-c3ccc(Cl)cc3)cc(C(F)(F)F)n2n1)N1CCOCC1	none
Cn1cccc1CC(=O)N/N=C/c1ccco1	p97 inhibitor 17 (no result: APP 5'UTR act, STAT1 activator, NF-kB expr up) | p97 inh conf inactive
CC(CC(=O)Nc1nc2ccccc2[nH]1)n1ccnc1 (centres undefined)	none
CCOC(=O)C1CCN(S(=O)(=O)c2ccc(NC(C)=O)c(Cl)c2)CC1	Wee1 degr inh 11 (no result: APP 5'UTR act, STAT1 activator, NF-kB expr up) | Wee1 stab conf inactive
CC(=O)Nc1ccc(-c2nnn(CC(=O)Nc3ccc4c(c3)OCO4)n2)cc1Cl	none
Cc1c(O)ccc2c(O)c(NC(=O)c3ccc4c(c3)CCC(C)(C)O4)c(=O)oc12	Wee1 degr inh 11.6, p97 inhibitor 29.4 (no result: APP 5'UTR act, STAT1 activator, NF-kB expr up) | Wee1 stab conf inactive | p97 inh conf inactive
Cc1c(NC(=S)NC(C)(C)C)c(=O)n(-c2ccccc2)n1C	Wee1 degr inh 14 | Wee1 stab conf inactive
COc1ccc(C(=O)Cn2c(Cl)nc3c2c(=O)n(C)c(=O)n3C)cc1	none (no result: APP 5'UTR act, STAT1 activator, NF-kB expr up)
CCOc1ccc(NC(=O)CNC(=O)c2ccc([N+](=O)[O-])cc2)cc1	none
CSC1=NCCN1C(=O)c1ccc(C)cc1	none
COC(=O)c1ccc(Oc2c(Cl)cccc2[N+](=O)[O-])cc1	none
O=C(O)c1ccc(NC2=C/C(=N/S(=O)(=O)c3ccccc3)c3ccccc3C2=O)cc1	p97 inhibitor 18.0 (no result: Mdm2 ligase inh, NF-kB expr up) | p97 inh conf 22.8
CCC(C(=O)O)N1C(=O)C2CCCCC2C1=O (centres undefined)	none (no result: Mdm2 ligase inh, APP 5'UTR act, STAT1 activator, NF-kB expr up)
COc1ccc([N+](=O)[O-])cc1NC(=O)CCN1CCN(CCO)CC1	Wee1 degr inh 19 | Wee1 stab conf inactive
C=CCNCC(O)COc1ccc(C(C)=O)cc1OC (centres undefined)	p97 inhibitor 18 (no result: APP 5'UTR act, STAT1 activator, NF-kB expr up) | p97 inh conf inactive
O=[n+]1c2c(n([O-])c3ccccc31)CCCC2	p97 inhibitor 15 (no result: APP 5'UTR act) | p97 inh conf inactive
COC(=O)CC1Sc2ccccc2NC1=O (centres undefined)	p97 inhibitor 16 | p97 inh conf inactive
COC(=O)c1ccc(C(=O)OC)c(NC(=S)N2CCN(c3cccc(Cl)c3)CC2)c1	none
O=C(CSc1nc(-c2ccccc2F)nc2nc[nH]c12)Nc1c(Cl)cc(Cl)cc1Cl	none
CCN(CC)c1ccc(/C=N/NC(=O)c2ccco2)cc1	Wee1 degr inh 20, STAT1 activator 165, NF-kB expr up 6.3 | STAT1 act conf 217 | NFkB act STAT1ct inactive | STAT3 act STAT1c inactive | Wee1 stab conf 13
COc1ccc(C(=O)COC(=O)c2ccc(NC(C)=O)cc2)cc1[N+](=O)[O-]	none
CCOC(=O)c1ccc(NC(=O)C(=O)NCc2ccco2)cc1	none
CC(C)c1nnc(NC(=O)C2CCCCC2)s1	p97 inhibitor 15.8 | p97 inh conf inactive
Cc1cc(-n2nnc3ccccc32)nc2ccccc12	Wee1 degr inh 13 | Wee1 stab conf inactive
Cc1ccccc1C(=O)NC(=S)N(C)CCc1ccccn1	none
NS(=O)(=O)c1ccc(NC(=O)CSc2nc3ccccc3[nH]2)cc1	Wee1 degr inh 11 | Wee1 stab conf inactive
O=C(NC(=S)N(CCO)Cc1ccccc1)c1cc(Br)ccc1Cl	Wee1 degr inh 11.2 | Wee1 stab conf inactive
COc1cccc(NC(=O)c2ncc(Cl)c(Cl)c2Cl)c1	none
COc1cccc(-c2ccc(SCc3ccccn3)nn2)c1	none
COc1ccc(CCNC(=O)C(=O)NCc2ccccn2)cc1	none
COc1cc(/C=N/N=C(\N)c2nonc2N)cc(OC)c1O	none (no result: APP 5'UTR act, STAT1 activator, NF-kB expr up)
COc1ccc(NC(=O)c2ccc(Cl)c(NC(=O)c3ccncc3)c2)cc1	Wee1 degr inh 12 | Wee1 stab conf inactive
CCC1(C)SC(N)=NN1C(C)=O (centres undefined)	none
C/C(=N/NC(=O)c1ccc(Br)o1)C(C)C	none
CCOC(=O)c1c(N2C(=O)C=CC2=O)sc(C)c1C	p97 inhibitor 15.2 | p97 inh conf inactive
